Test results published in ChEMBL document CHEMBL1141879, “Alkylamino derivatives of 4-aminomethylpyridine as inhibitors of copper-containing amine oxidases” (J Med Chem, 2005).

How the values were obtained:
[1] = biological target: T1, Amine oxidase [flavin-containing] B (Rattus norvegicus, UniProt P19643); assay: Inhibitory concentration for rat liver Monoamine oxidase B using beta-phenylethylamine
T1 sequence (P19643 whole entry): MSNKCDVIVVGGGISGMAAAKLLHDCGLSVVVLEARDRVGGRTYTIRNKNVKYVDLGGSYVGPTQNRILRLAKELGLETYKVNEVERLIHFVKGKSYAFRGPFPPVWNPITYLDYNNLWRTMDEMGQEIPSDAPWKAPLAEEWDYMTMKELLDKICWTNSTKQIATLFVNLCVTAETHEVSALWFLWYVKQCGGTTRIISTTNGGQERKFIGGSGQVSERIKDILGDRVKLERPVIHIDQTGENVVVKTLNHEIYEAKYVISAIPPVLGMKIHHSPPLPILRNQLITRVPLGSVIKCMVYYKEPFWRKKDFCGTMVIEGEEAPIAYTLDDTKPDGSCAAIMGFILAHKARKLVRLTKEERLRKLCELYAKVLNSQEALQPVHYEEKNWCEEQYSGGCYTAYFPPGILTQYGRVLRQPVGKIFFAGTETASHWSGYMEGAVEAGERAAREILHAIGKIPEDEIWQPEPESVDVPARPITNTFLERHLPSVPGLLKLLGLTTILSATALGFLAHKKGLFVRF

[2] = biological target: T2, Amine oxidase [flavin-containing] A (Rattus norvegicus, UniProt P21396); assay: Inhibitory concentration for rat liver Monoamine oxidase A using 5-hydroxytryptamine
T2 sequence (P21396 whole entry): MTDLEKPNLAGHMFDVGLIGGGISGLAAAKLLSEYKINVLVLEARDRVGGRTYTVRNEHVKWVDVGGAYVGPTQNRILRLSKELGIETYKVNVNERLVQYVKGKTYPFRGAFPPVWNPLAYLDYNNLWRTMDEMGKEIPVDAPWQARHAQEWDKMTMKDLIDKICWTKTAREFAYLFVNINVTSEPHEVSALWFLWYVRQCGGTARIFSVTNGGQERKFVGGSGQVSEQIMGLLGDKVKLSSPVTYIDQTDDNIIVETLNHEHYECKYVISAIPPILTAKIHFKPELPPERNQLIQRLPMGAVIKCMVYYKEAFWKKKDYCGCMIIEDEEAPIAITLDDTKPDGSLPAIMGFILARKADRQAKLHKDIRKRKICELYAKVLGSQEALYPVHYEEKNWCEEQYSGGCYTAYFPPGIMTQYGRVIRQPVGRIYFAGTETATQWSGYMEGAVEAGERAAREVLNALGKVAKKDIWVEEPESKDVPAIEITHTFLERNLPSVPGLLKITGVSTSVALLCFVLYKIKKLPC

[3] = biological target: T3, Primary amine oxidase (Pisum sativum, UniProt Q43077); assay: Inhibition of putrescine binding to Pea seedling amine oxidase; set-up: species or system Lathyrus oleraceus
T3 sequence (Q43077 whole entry): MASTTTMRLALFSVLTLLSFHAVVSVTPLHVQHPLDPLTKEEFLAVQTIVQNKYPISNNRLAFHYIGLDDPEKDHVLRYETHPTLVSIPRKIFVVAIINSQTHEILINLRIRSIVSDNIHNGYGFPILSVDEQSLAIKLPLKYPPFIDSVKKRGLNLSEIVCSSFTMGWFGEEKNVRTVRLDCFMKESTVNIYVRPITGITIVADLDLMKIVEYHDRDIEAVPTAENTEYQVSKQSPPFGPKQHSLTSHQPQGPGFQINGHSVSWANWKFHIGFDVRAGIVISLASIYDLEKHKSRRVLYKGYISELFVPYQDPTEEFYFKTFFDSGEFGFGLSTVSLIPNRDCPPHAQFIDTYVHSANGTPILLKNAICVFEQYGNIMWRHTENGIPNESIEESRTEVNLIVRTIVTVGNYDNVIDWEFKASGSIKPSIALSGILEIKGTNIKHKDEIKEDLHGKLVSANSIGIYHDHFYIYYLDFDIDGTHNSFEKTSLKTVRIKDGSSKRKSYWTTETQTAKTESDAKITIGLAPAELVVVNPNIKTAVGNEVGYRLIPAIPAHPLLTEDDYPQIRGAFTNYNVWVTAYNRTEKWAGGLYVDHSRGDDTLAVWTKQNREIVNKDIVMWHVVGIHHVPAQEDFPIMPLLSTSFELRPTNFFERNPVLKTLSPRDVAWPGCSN
Outline: (§1)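 Enzyme sources: BAO from commercial porcine serum; DAO porcine kidney enzyme; PSAO from homogenate of 8-day-old pea seedlings in 0.1 M phosphate pH 7.4, cleared by two centrifugations. Substrate at saturating 1 mM (benzylamine for BAO, putrescine for DAO/PSAO). Activity read as H2O2 production by 4-aminoantipyrine method. IC50 from five inhibitor concentrations, each in duplicate, averaged.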

[4] = biological target: T4, Peroxisomal primary amine oxidase (Pichia angusta, UniProt P12807); assay: (§2) Inhibition of beta-phenylethylamine binding to Hansenula polymorpha amine oxidase; set-up: species or system Ogataea angusta
T4 sequence (P12807 whole entry): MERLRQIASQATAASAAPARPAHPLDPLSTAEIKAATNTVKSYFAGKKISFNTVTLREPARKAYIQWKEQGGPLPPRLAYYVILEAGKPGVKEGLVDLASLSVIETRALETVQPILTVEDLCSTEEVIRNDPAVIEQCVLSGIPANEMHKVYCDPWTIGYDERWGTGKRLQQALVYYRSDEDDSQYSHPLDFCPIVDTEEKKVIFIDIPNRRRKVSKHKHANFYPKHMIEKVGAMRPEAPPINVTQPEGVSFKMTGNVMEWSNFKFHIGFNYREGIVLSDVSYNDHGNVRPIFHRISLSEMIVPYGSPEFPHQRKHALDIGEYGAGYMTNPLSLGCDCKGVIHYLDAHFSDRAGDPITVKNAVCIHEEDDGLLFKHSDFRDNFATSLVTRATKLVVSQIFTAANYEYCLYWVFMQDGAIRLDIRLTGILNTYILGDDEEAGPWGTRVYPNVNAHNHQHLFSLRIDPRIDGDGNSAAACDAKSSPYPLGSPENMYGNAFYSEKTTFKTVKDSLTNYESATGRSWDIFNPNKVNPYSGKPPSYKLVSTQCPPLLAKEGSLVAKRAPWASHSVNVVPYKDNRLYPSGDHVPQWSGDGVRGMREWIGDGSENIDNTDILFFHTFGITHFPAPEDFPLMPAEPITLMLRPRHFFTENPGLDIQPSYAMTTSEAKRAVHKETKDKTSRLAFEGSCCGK

[5] = biological target: T3, Primary amine oxidase; assay: Inhibition of putrescine binding to pea seedling amine oxidase; set-up: species or system Lathyrus oleraceus; outline: as §1
[6] = biological target: T4, Peroxisomal primary amine oxidase; assay: Inhibition of phenylethylamine binding to Hansenula polymorpha amine oxidase
Outline: (§3)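 Enzyme: HPAO from Hansenula polymorpha NCYC-495 grown 24 h with glucose, 1 µM CuSO4 and methylamine, then homogenized in 0.1 M phosphate pH 7.4 and centrifuged. Substrate beta-phenylethylamine at saturating 1 mM. IC50 means from five inhibitor concentrations tested in duplicate.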

[7] = Intraperitoneal lethal dose was measured in Mus musculus; assay type: ADME; details: ip
Outline: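 Acute toxicity was tested in Swiss white Mus musculus. Five scaled doses were given intraperitoneally, 10 animals per dose.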

[8] = biological target: T4, Peroxisomal primary amine oxidase; assay: as §2; outline: as §3

IC50 [1] [µM] | IC50 [2] [µM] | Compound | IC50 [3] [µM] | IC50 [4] [µM] | further results
> 170 | 420 | CNc1cnccc1CN |  |  | IC50 [5]: 0.71 µM; IC50 [6]: 53 µM
> 2000 | > 2000 | NCc1ccncc1N |  |  | 
90 | > 100 | NCc1ccncc1NC1CC1 |  | > 1000 | 
2000 | 2200 | CC(C)Nc1cnccc1CN |  | > 1000 | 
> 100 | 150 | NCc1ccncc1NC1CCCCCC1 | 1000 | > 300 | 
> 100 | > 100 | NCc1ccncc1NC1CCCCC1 |  | > 1000 | 
> 100 | > 100 | NCc1ccncc1N(C1CCCC1)C1CCCC1 |  | > 1000 | 

The next lines start with the compound.

Compound | IC50 [1] [µM] | IC50 [2] [µM] | IC50 [3] [µM] | IC50 [4] [µM] | further results
CNc1cncc(N(C)C)c1CN | 250 | 44 | 17 | 100 | 
Cl.Cl.NCc1c(OCCCCO)cncc1OCCCCO |  |  |  |  | LD50 [7]: > 500 mg/kg
Cl.Cl.NCc1c(OCCO)cncc1OCCO.O.O.O | > 1000 | > 1600 |  |  | LD [7]: > 600 mg/kg
CNc1ccccc1CN | > 100 |  | > 100 | 750 | 
CCOc1cncc(OCc2ccccc2)c1CN | 1000 | 630 |  |  | 
CCOc1cncc(OCC)c1CN.Cl.Cl | > 1000 | > 1600 | 330 | > 1000 | LD50 [7]: 342 mg/kg
NCc1ccncc1NC1CCCC1 | > 100 | > 100 |  | 700 | 
CCCNc1cncc(N(C)CCC)c1CN | 20 | 10 |  |  | 
CCNc1cncc(N(C)CC)c1CN | 300 | 63 | 55 | 350 | 
CCNc1cnccc1CN | > 170 | 300 | 9.3 | 87 | 
CNc1cncc(NC)c1CN | > 170 | 170 |  |  | 
CCSc1cncc(SCC)c1CN | > 1000 |  |  |  | 
CC(C)(C)Sc1cncc(SC(C)(C)C)c1CN | > 1000 |  |  |  | 
NCc1ccncc1NCC1CCCCC1 | 70 | 95 |  | 540 | 
CCNc1ccccc1CN | > 100 |  | > 100 |  | IC50 [8]: 1500 µM
